Experimental data taken from ChEMBL document CHEMBL4118021, “Studies of TAK1-centered polypharmacology with novel covalent TAK1 inhibitors” (Bioorg Med Chem, 2017).
Calls of active or inactive are those of the source. The rule behind the calls is not given here.

How the values were obtained:
[1] = biological target: Tyrosine-protein kinase FRK (Homo sapiens) (UniProt P42685); test: Inhibition of FRK in human SKCO1 cells at 1 uM after 4 hrs using biotin labeled HEIKLPVK probe by mass-spectrometric analysis relative to control; type: cell-based
[2] = biological target: Tyrosine-protein kinase ZAP-70 (Homo sapiens) (UniProt P43403); test: Inhibition of ZAP70 in human SKCO1 cells at 1 uM after 4 hrs using biotin labeled ISDFGLSKALGADDSYYTAR probe by mass-spectrometric analysis relative to control; type: cell-based
[3] = biological target: T1, Mitogen-activated protein kinase kinase kinase 7 (Homo sapiens) (UniProt O43318); settings: 0.6 uM
T1 sequence (whole entry): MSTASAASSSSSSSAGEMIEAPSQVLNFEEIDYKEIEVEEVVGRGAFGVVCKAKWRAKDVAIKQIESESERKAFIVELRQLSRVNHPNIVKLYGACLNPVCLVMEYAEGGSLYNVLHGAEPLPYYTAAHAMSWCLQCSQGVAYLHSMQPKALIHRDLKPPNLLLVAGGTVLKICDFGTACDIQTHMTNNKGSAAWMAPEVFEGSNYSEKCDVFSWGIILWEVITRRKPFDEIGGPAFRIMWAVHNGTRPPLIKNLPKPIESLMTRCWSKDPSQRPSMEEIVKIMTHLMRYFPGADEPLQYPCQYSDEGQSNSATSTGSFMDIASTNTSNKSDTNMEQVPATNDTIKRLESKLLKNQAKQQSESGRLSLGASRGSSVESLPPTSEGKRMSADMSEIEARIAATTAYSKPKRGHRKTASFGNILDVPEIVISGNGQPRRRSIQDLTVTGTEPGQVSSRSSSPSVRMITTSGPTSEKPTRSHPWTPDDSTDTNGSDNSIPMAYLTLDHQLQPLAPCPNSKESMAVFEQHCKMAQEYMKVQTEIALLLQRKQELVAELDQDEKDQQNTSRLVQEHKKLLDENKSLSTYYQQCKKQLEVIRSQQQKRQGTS

[4] = Antiproliferative activity against human SW156 cells harboring wild type KRAS after 72 hrs by CellTiter-Glo assay; type: functional, cell-based
[5] = biological target: Mitogen-activated protein kinase 7 (Homo sapiens) (UniProt Q13164); test: Inhibition of Erk5 in human SKCO1 cells at 1 uM after 4 hrs using biotin labeled DLKPSNLLVNENCELK probe by mass-spectrometric analysis relative to control; type: cell-based
[6] = biological target: Tyrosine-protein kinase JAK1 (Homo sapiens) (UniProt P23458); test: Inhibition of JAK1 domain1 in human SKCO1 cells at 1 uM after 4 hrs using biotin labeled QLASALSYLEDKDLVHGNVCTKNLLLAR probe by mass-spectrometric analysis relative to control; type: cell-based
[7] = biological target: Serine/threonine-protein kinase/endoribonuclease IRE2 (Homo sapiens) (UniProt Q76MJ5); test: Inhibition of IRE2 in human SKCO1 cells at 1 uM after 4 hrs using biotin labeled DLKPGNILITGPDSQGLGR probe by mass-spectrometric analysis relative to control; type: cell-based
Chain of Serine/threonine-protein kinase/endoribonuclease IRE2 (Homo sapiens) (Q76MJ5 35-926 limits assumed): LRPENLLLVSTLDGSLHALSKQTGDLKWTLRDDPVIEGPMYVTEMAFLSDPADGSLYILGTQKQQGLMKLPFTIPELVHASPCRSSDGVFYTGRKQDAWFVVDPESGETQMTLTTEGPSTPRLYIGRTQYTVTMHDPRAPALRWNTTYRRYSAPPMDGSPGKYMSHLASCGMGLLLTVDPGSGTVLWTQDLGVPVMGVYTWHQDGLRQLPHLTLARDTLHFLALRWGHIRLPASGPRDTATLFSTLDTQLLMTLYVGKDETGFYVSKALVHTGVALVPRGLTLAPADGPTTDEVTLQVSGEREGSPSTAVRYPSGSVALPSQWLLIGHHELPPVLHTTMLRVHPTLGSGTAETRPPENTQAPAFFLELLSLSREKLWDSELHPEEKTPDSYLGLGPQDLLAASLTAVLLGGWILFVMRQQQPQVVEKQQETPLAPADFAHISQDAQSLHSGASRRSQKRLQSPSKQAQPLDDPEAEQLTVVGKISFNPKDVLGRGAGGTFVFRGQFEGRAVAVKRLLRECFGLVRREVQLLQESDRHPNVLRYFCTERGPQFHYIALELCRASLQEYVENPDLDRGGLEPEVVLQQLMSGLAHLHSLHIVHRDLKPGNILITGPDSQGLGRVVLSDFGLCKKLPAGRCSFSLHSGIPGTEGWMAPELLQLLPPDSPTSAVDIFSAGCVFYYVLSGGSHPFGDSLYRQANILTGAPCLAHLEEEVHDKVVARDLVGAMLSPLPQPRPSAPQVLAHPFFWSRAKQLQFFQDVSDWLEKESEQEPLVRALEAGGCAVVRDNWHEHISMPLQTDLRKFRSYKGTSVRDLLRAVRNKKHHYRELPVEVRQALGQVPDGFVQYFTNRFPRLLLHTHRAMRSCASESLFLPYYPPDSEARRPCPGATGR

[8] = biological target: Cyclin-dependent kinase 5 (Homo sapiens) (UniProt Q00535); test: Inhibition of CDK5 in human SKCO1 cells at 1 uM after 4 hrs using biotin labeled DLKPQNLLINR probe by mass-spectrometric analysis relative to control; type: cell-based
[9] = biological target: Serine/threonine-protein kinase Sgk3 (Homo sapiens) (UniProt Q96BR1); test: Inhibition of SGK3 in human SKCO1 cells at 1 uM after 4 hrs using biotin labeled FYAVKVLQK probe by mass-spectrometric analysis relative to control; type: cell-based
[10] = biological target: T2, Dual specificity mitogen-activated protein kinase kinase 3 (Homo sapiens) (UniProt P46734); test: Inhibition of MAP2K3 in human SKCO1 cells at 1 uM after 4 hrs using biotin labeled DVKPSNVLINK probe by mass-spectrometric analysis relative to control; type: cell-based
T2 sequence (whole entry): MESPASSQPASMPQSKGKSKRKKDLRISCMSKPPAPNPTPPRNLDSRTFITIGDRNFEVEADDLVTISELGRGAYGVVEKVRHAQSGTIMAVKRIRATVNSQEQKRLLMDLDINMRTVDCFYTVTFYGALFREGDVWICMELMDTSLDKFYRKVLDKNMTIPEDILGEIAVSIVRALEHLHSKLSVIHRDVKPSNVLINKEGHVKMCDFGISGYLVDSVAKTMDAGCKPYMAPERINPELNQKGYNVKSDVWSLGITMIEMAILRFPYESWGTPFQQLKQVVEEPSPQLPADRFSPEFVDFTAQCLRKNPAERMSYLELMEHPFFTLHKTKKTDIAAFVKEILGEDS

[11] = biological target: Dual specificity mitogen-activated protein kinase kinase 2 (Homo sapiens) (UniProt P36507); test: Inhibition of MAP2K2 in human SKCO1 cells at 1 uM after 4 hrs using biotin labeled DVKPSNILVNSR probe by mass-spectrometric analysis relative to control; type: cell-based
Method in brief: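 Live SK-CO-1 cells treated 4 h at 1 μM (DMSO control); cells lysed and lysates labeled with lysine-reactive ATP/ADP-biotin probe (KiNativ); probe-labeled kinase peptides quantified by mass spectrometry; inhibition expressed as percent reduction in probe-dependent recovery versus DMSO-treated cells.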

[12] = biological target: Serine/threonine-protein kinase Nek6 (Homo sapiens) (UniProt Q9HC98); test: Inhibition of NEK6 in human SKCO1 cells at 1 uM after 4 hrs using biotin labeled TVALKK probe by mass-spectrometric analysis relative to control; type: cell-based
Chain of Serine/threonine-protein kinase Nek6 (Homo sapiens) (Q9HC98 whole entry): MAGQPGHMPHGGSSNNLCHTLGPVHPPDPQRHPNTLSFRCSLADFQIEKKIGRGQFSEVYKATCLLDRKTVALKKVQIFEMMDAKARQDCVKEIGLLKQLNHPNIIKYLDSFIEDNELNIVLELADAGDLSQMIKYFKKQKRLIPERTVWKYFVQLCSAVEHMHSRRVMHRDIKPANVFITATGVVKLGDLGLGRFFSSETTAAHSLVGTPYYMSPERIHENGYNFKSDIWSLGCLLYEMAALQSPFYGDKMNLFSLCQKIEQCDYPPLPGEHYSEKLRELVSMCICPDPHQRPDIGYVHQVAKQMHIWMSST

[13] = biological target: Serine/threonine-protein kinase ATR (Homo sapiens) (UniProt Q13535); test: Inhibition of ATR in human SKCO1 cells at 1 uM after 4 hrs using biotin labeled FYIMMCKPK probe by mass-spectrometric analysis relative to control; type: cell-based
Chain of Serine/threonine-protein kinase ATR (Homo sapiens) (Q13535 whole entry, looked up): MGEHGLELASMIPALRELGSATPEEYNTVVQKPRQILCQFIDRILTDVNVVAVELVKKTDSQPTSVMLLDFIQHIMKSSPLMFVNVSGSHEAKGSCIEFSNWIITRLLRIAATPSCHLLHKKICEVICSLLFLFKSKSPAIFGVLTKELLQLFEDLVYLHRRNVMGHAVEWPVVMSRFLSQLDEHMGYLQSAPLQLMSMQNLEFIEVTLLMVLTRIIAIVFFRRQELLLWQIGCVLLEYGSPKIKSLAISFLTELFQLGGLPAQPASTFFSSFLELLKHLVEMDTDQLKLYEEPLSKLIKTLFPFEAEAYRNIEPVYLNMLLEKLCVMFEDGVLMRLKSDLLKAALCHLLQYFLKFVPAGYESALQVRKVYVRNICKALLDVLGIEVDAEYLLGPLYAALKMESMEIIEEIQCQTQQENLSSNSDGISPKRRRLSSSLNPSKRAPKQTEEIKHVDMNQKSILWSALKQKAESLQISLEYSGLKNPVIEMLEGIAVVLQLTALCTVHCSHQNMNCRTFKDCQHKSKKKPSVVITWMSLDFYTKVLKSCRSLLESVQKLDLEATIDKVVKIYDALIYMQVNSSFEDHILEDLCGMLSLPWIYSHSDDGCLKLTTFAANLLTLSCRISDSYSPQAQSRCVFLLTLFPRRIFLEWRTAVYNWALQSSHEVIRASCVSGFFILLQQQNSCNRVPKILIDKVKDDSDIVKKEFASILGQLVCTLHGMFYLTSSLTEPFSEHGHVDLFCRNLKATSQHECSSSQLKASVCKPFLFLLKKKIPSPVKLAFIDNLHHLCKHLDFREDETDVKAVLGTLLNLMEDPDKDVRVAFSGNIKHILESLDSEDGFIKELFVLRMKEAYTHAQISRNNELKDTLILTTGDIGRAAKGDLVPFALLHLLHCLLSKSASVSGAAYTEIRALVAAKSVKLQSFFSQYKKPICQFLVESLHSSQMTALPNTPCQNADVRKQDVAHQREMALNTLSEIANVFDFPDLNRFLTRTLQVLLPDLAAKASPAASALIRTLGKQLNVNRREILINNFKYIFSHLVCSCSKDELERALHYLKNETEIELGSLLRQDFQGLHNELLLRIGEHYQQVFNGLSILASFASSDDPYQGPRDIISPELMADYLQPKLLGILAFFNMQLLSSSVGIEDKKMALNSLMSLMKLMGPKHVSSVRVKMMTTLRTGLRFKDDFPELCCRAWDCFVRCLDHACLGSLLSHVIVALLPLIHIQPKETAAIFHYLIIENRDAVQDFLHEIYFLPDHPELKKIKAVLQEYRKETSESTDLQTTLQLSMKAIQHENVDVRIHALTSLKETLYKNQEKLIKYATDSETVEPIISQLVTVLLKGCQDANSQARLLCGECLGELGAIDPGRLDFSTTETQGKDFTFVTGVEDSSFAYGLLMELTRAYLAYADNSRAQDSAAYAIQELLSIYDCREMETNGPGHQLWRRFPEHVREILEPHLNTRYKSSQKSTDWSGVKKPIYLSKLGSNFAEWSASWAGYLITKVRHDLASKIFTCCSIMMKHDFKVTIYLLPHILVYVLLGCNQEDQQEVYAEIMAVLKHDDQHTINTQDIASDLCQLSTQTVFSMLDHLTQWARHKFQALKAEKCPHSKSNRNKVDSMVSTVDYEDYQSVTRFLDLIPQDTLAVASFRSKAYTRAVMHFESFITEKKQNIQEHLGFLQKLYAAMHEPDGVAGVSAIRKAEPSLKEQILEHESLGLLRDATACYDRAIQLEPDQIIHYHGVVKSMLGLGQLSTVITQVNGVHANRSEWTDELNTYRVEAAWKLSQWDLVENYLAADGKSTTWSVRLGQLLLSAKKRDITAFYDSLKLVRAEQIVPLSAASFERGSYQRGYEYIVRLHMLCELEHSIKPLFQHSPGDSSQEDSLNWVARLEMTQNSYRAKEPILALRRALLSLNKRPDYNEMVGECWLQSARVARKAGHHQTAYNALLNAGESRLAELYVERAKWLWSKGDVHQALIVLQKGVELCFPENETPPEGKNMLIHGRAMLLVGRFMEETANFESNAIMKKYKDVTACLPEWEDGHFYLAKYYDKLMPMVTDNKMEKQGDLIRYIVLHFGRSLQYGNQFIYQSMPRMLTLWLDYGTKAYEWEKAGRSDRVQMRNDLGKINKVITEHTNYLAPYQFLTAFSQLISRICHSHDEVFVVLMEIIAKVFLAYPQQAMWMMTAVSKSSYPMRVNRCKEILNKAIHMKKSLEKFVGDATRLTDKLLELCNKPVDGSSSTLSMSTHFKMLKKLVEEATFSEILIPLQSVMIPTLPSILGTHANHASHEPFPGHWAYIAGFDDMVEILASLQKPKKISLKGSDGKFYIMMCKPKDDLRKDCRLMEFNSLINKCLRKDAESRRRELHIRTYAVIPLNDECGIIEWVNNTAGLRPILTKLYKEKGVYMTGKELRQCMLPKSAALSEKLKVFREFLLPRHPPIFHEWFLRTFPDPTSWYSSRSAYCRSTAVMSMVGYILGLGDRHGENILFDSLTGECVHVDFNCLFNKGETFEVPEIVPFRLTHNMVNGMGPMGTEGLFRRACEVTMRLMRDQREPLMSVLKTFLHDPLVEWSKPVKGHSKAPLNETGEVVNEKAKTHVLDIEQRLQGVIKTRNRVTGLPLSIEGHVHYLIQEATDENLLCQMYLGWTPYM

[14] = biological target: Ephrin type-B receptor 2 (Homo sapiens) (UniProt P29323); test: Inhibition of EphB2 in human SKCO1 cells at 1 uM after 4 hrs using biotin labeled FLEDDTSDPTYTSALGGKIPIR probe by mass-spectrometric analysis relative to control; type: cell-based
Chain of Ephrin type-B receptor 2 (Homo sapiens) (P29323 whole entry): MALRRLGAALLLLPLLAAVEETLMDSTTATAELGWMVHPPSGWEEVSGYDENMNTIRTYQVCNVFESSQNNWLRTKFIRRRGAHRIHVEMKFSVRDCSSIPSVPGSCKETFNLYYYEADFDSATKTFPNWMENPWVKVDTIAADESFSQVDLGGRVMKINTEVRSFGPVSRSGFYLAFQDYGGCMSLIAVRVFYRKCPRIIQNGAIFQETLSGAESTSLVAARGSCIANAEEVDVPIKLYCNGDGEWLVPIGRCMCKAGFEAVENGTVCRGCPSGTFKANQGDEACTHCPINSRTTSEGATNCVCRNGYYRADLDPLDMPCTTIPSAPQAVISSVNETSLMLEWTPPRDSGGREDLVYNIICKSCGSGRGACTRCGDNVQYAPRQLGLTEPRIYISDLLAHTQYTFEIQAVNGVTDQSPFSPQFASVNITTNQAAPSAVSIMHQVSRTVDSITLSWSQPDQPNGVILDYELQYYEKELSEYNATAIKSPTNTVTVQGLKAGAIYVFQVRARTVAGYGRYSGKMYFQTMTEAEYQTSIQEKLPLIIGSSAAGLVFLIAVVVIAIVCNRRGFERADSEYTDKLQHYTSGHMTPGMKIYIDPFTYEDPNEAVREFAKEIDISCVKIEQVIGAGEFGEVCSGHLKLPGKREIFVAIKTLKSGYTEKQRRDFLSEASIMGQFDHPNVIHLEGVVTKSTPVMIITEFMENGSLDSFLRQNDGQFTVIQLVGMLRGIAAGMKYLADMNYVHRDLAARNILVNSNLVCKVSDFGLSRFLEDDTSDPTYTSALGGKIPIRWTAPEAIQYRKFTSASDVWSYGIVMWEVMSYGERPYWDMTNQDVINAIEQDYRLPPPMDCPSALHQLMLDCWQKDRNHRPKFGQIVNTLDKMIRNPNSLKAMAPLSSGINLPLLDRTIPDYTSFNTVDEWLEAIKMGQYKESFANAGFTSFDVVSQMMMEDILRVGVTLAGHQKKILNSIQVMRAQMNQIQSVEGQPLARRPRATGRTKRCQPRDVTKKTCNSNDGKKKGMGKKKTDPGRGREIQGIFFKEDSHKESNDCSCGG

[15] = Antiproliferative activity against human URMC6 cells harboring wild type KRAS after 72 hrs by CellTiter-Glo assay; type: functional, cell-based
[16] = test system: NALM-6; test: Antiproliferative activity against human NALM6 cells harboring NARS A146T mutant at […] to […] nM after 72 hrs by CellTiter-Glo assay; type: functional, cell-based
[17] = biological target: Mitogen-activated protein kinase kinase kinase kinase 5 (Homo sapiens) (UniProt Q9Y4K4); test: Inhibition of KHS1 in human SKCO1 cells at 1 uM after 4 hrs using biotin labeled NVHTGELAAVKIIK probe by mass-spectrometric analysis relative to control; type: cell-based
[18] = biological target: T3, Mitogen-activated protein kinase kinase kinase 7 (Homo sapiens, UniProt O43318); test: Inhibition of TAK1 (unknown origin) by LanthaScreen assay
T3 sequence (O43318 whole entry): T1 sequence (whole entry)

[19] = biological target: Mitogen-activated protein kinase 1 (Homo sapiens) (UniProt P28482); test: Inhibition of Erk2 in human SKCO1 cells at 1 uM after 4 hrs using biotin labeled DLKPSNLLLNTTCDLK probe by mass-spectrometric analysis relative to control; type: cell-based
[20] = test system: U-937; test: Antiproliferative activity against human U937 cells at […] to […] nM after 72 hrs by CellTiter-Glo assay; type: functional, cell-based
[21] = test system: MOLM-14; test: Antiproliferative activity against human MOLM14 cells harboring FLT3-ITD mutant at […] to […] nM after 72 hrs by CellTiter-Glo assay; type: functional, cell-based

| Compound | inhibition [1] [%] | inhibition [2] [%] | inhibition [3] | IC50 [4] [µM] | inhibition [5] [%] | inhibition [6] [%] | inhibition [7] [%] | inhibition [8] [%] | inhibition [9] [%] | inhibition [10] [%] | inhibition [11] [%] | inhibition [12] [%] | inhibition [13] [%] | inhibition [14] [%] | IC50 [15] [µM] | Activity [16] | inhibition [17] [%] | IC50 [18] [µM] | inhibition [19] [%] | Activity [20] | other results |
| --- | --- | --- | --- | --- | --- | --- | --- | --- | --- | --- | --- | --- | --- | --- | --- | --- | --- | --- | --- | --- | --- |
| COc1cc(O)c2c(c1)/C=C/C[C@H](O)[C@H](O)C(=O)/C=C\C[C@H](C)OC2=O | -9.6 | 63.6 | Active | 2.02 | 12.4 | 21.6 | 21.4 | 2.1 | -1.4 | 33.5 | 95 | -9.7 | 2 | 24.2 | 1.45 |  |  |  |  |  |  |
| C=CC(=O)Nc1ccccc1Nc1nc(Nc2ccc(N3CCN(C)CC3)cc2)ncc1Cl | 39.2 |  | Active |  |  | 64.7 | 6.9 |  | -2.7 |  |  |  | -8.1 |  |  | inactive | 14.8 | 0.05 | 42.6 | Active | Activity [21]: Active |
| C=CC(=O)Nc1ccccc1Oc1nc(Nc2cnn(CCOC)c2)ncc1Cl |  | 34.1 |  | 3.02 | 11.6 |  |  | 4.2 |  | 10.9 | 7.9 | -9.9 |  | 13.7 | 2.62 | inactive | -4.6 | 0.0024 | 55.7 | Active | Activity [21]: Active |
